Compounds with a hit are over-represented: about 2.7% of the library has one in this group of screens.
PAD4 FP inh: PAD4 (human) enzyme inhibition; recombinant PAD4, RCA probe fluorescence polarization; actives 0.41% (n = 330,000); Q9UM07; inhibition, % at 6.36 µM;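 active means percent inhibition above a cutoff equal to the mean of all tested compounds plus 3 SD, cut at about 15% in these data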;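 further: 0% = PAD4 with RCA probe and DMSO and 100% = probe without PAD4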
RBBP9 inhibitor: inhibitors of human serine hydrolase RBBP9; O75884; recombinant RBBP9, FP-Rh probe fluorescence polarization; inhibition, % at 7.94 µM; actives 0.2% (n = 220,000); AID 1515;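 active means inhibition above the campaign mean of all tested compounds plus 3 SD, cut at about 14% in these data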;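 further: plate controls were DMSO wells with RBBP9 for no effect and wells lacking RBBP9 protein for full effect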
Target sequence (O75884 whole entry, looked up): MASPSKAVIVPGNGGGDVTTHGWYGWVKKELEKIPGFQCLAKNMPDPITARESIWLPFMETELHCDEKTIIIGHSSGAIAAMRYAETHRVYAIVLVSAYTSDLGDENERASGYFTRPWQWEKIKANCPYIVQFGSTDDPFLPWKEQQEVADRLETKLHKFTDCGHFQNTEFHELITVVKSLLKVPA
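System: RBBP9 protein / Quantity: 2.5 µM RBBP9 dispensing solution, before mixing / Also added: Serine-hydrolase probe FP-Rh, 375 nM pre-mixing / Dosing: 7.94 µM single dose, 0.794% DMSO / Timing: enzyme-compound preincubation 30 min, then probe labeling 45 min, 25 °C / Signal: FP readout at 525/598 nm / Controls: DMSO-treated enzyme wells and wells lacking RBBP9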
GSTO1 inh: counter-screen for RBBP9 inhibitors: inhibitors of human GSTO1. recombinant GSTO1, activity-based probe fluorescence polarization. AID 1974. actives 1.1% (n = 300,000). P78417. inhibition, % at 5.96 µM;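 active means inhibition above the campaign mean inhibition plus 3 SD, cut at about 35% in these data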;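 further: 0% = GSTO1-1 with DMSO and 100% = wells lacking GSTO1-1 enzyme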
Target sequence (P78417 whole entry, looked up): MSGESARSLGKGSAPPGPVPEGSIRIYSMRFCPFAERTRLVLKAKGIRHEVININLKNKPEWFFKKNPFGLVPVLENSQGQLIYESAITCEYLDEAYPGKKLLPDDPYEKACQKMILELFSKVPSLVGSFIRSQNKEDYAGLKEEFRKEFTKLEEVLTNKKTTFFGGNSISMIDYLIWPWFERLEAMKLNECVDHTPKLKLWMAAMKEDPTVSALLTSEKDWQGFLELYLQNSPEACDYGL
SIAE primary: blocks human sialic acid acetylesterase; SIAE FP-Rh probe binding, fluorescence polarization; inhibition, % at 9.66 µM; actives 0.69% (n = 370,000);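 active means inhibition above a cutoff: mean of compounds within the control limits plus 3 SD of those, cut at about 17% in these data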;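 further: 0% = plate median of compound wells and 100% = probe without SIAE protein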
PRMT1 FP inh: blocks human protein arginine methyltransferase 1; inhibition, % at 2.79 µM; AID 652257; recombinant PRMT1, activity-based probe fluorescence polarization; Q99873; actives 1.3% (n = 370,000);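 active means inhibition above about 21% made by adding two undisclosed values, limit read from the data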
The depositor's hits bear a star; / = no result given.

SMILES	PAD4 FP inh	RBBP9 inhibitor	GSTO1 inh	SIAE primary	PRMT1 FP inh
COC(=O)c1ccc(NS(=O)(=O)c2ccc(SC)cc2)cc1	6	-9	6	-4	2
Nc1nc(CCl)nc(N(c2ccccc2)c2ccccc2)n1	-1	-6	78*	4	-1
COc1ccc(-c2cc(-c3nc4ccccn4c3NCc3ccccc3)ccc2OC)cc1	5	/	/	21*	4
O=C(O)c1ccc(Cl)c(NC(=S)NC(=O)c2ccccc2[N+](=O)[O-])c1	1	-5	-6	-4	23*
COc1ccc(S[C@]2(C(=O)N3CCN(c4ncccn4)CC3)CC(=O)N(C(=O)c3ccccc3)[C@@H]2c2ccc(OC)cc2)cc1	/	/	/	-3	24*
O=C(OCC(O)C(O)C(O)COC(=O)c1ccccc1)c1ccccc1 (centres undefined)	/	/	/	9	6
CCN(CC)c1ccc(/C=N/Nc2ccc(C)cc2)c(O)c1	-3	-5	35	13	7
C/C=C/C=C/C(=O)N1CC[C@]23c4ccccc4N[C@H]4N(C)c5cccc6c5[C@]42CCN([C@H]6C2OC2(C)C)[C@H]13 (some centres undefined)	5	/	37*	4	-4
CCN(CC)C(=S)Sc1c(-c2ccccc2)c2cc(Cl)ccc2[nH]c1=O	2	-2	-2	-1	24*
Cc1cccc(-n2cnc3c(c2=O)c2nc4ccccc4nc2n3Cc2ccco2)c1	-12	/	-8	-6	21*
CCCc1nnc(NC(=O)c2nc(S(=O)(=O)Cc3cccc(C)c3)ncc2Cl)s1	3	/	-2	-2	9
Cc1nn(CC(=O)NC2CCCC2)c(C)c1[N+](=O)[O-]	4	/	/	-3	-2
O=C1CN(C(=O)COC(=O)CNC(=O)c2ccc(Cl)cc2)c2ccccc2N1	-1	-10	8	-5	9
CCCCn1c(N)c(N(CCC(C)C)C(=O)c2cc(-c3ccco3)nc3ccccc23)c(=O)[nH]c1=O	-5	/	4	5	22*
Cc1ccccc1CS(=O)(=O)c1ncc(Cl)c(C(=O)Nc2ccc(F)cc2)n1	1	/	-21	2	17
Cc1cc(=O)[nH]c(SCC(=O)NCC2CCCO2)n1 (centres undefined)	0	-7	-1	2	-6
Cc1cccc(NC(=O)CCC(=O)OCC(=O)c2ccc(Oc3ccc([N+](=O)[O-])cc3)cc2)c1	0	-4	8	0	0
CCCC(=O)OCCNc1cc(SCc2ccco2)c2nonc2c1[N+](=O)[O-]	4	-6	23	12	14
Cc1[nH]n(-c2ccccc2)c(=O)c1C=Nc1cccc2cccnc12	-3	-1	15	-5	-1
Cc1ccc(-c2nc3c(c(=O)c4ccccc4n3C)c(=O)n2Cc2ccco2)cc1	-4	-22	0	-41	22*
COc1ccc(-n2c(CNc3ccc(C)cc3)nnc2SCC(=O)Nc2nc(-c3ccccc3)cs2)cc1	0	-9	-1	-3	0
CC(=O)c1ccc2c(c1)C1C=CCC1C(c1ccncc1)N2 (centres undefined)	-10	0	44*	8	9
O=C1c2sc3nc4n(c(=O)c3c2CCC1Br)CCCCC4 (centres undefined)	-2	-3	55*	-2	18
CC1CN2C(c3ccc([N+](=O)[O-])cc3)=CSC2=N1 (centres undefined)	1	/	-1	12	22*
Cc1ccc(N=C2NC(=O)/C(=C/C=C/c3ccco3)S2)cc1	-18	10	9	14	23*
SMILES	PAD4 FP inh	RBBP9 inhibitor	GSTO1 inh	SIAE primary	PRMT1 FP inh
O=C1C(Cl)=C(N2CCOCC2)C(=O)N1c1cccc(Cl)c1	-1	-4	13	3	22*
CC1(C)CC(=O)C2=C(C1)N(CC1CCCO1)C(=O)C2(O)C(F)(F)F (centres undefined)	-1	-11	3	2	-2
O=C(Cn1c(=O)n(Cc2ccco2)c(=O)c2c3c(sc21)CCCCC3)c1ccccc1	2	-16	4	/	/
Cc1ccc(C(=O)N/C(=C\c2ccc(-c3ccccc3[N+](=O)[O-])o2)C(=O)NCCCN2CCOCC2)cc1	-11	/	36*	6	-2
CCOC(=O)NC1(NC(C)C)Oc2ccccc2O1	-2	10	37*	6	11
O=C(O)c1cccc(N2C(=O)/C(=C/c3ccc(SCc4ccc(Cl)cc4)o3)SC2=S)c1	/	-5	/	-5	57*
CSc1nnc(-c2ccccc2Cl)n1N	-2	-6	0	-4	0
CNC(=S)N/N=C(\C)c1ccc(Cl)c(Cl)c1	5	-1	2	8	5
Cc1ccc(SCc2cc(=O)c3c(=O)n(-c4ccccc4)[nH]c3[nH]2)cc1	2	-3	-101	16	22*
S=c1[nH]nc(-c2cc3c(s2)-c2ccccc2CC3)o1	5	-5	-23	-32	22*
CC(=O)c1sc(Nc2nc3cc4c(cc3s2)OCO4)nc1C	/	-8	/	4	-2
NNc1nc(-c2ccccc2)c2cc(Cl)ccc2n1	-1	-5	-10	5	2
O=C(Nc1ccccc1Cl)c1ccccc1	-2	0	1	-5	1
CNC(C)C(=O)NC(C(=O)N1CCCC1C(=O)NC1CCCc2ccccc21)C(C)C (centres undefined)	1	/	/	4	-1
CCCCC(CCC(=O)Nc1cccc([N+](=O)[O-])c1)C(=O)O (centres undefined)	-2	-4	9	-1	2
O=C(NCCCN1CCOCC1)c1sc2cc(F)ccc2c1Cl	1	-13	6	1	-4
CC(Oc1ccc2c(c1)oc(=O)c1ccccc12)C(=O)NC(Cc1c[nH]c2ccc(O)cc12)C(=O)O (centres undefined)	3	/	-1	-4	22*
O=C(CCl)NCc1cc(-c2ccc(Cl)cc2)no1	0	-3	89*	0	1
OCC#Cc1ncc(C(F)(F)F)cc1Cl	-2	-6	83*	4	1
CCOC(=O)c1c(C)nc(C)c(C(=O)OCC)c1-c1ccccc1	1	-2	0	/	/
O=C1CC(c2ccc(F)cc2)CC(O)=C1C1NCCc2ccccc21 (centres undefined)	2	-7	-6	-1	-1
O=C(O)c1cccc(-n2cccc2/C=C2/NC(=O)N(c3cccc(Cl)c3)C2=O)c1	-12	-2	3	0	2
O=C(CSC1=Nc2ccccc2C2CC=NN12)Nc1ccc(F)c(F)c1F (centres undefined)	0	/	/	5	22*
O=c1[nH]c(=S)[nH]c2c1C(c1ccc(Br)cc1)c1c([nH]c(=S)[nH]c1=O)O2	-23	/	-236	-145	45*
Cc1[nH]n(-c2ccccc2)c(=O)c1/C=N/NC(=O)c1cccc(F)c1	-7	/	-1	10	-1
CC(=O)Nc1ccc(S(=O)(=O)NCC(=O)N2CCN(S(=O)(=O)c3cccs3)CC2)cc1	10	/	/	-1	24*
Cc1nc(N)sc1-c1csc(Nc2ccccc2)n1	-13	4	3	6	19
COC/C=C/C1=CC2=CC(=O)C(C)(OC(=O)c3cnc4ccccc4n3)C(=O)C2=CO1 (centres undefined)	50*	/	56*	/	/
COc1ccc(OCc2nnc(SCC(=O)N(C)Cc3ccccc3)n2N)cc1	-1	-8	-2	-2	21*

Assay outcomes from PubChem BioAssay.
